17 compounds from ChEMBL document CHEMBL1250535, “Synthesis, anti-fungal and 1,3-β-D-glucan synthase inhibitory activities of caffeic and quinic acid derivatives” (Bioorg Med Chem, 2010) can be followed below.

As a reminder, the IC50 is the concentration needed to halve the response being measured. Low values mean greater potency in that assay, high ones weaker potency in that assay. As a reminder, the MIC is the lowest concentration that inhibits growth of the organism. A high value points to weaker potency.

Structures are written as SMILES. In brackets after ≈: the same amount, converted by molar mass. Starred links: 1 amine or outer side, 2 acyl side, 3 side chain; linkers in the order of their positions; H or OH if unused. Positions of bridges follow the written chain, without caps; N, C: chain ends. Non-standard residues stand in square brackets, D forms with d. Residues, ends and D or L forms follow the SMILES beside them. *: point of attachment. Orn(4R-OH,5R-OH) = O=C([C@H](C[C@@H](O)[C@@H](O)N[*:3])N[*:1])[*:2]; hTyr(3S-OH,4S-OH) = N[C@H](C(=O)O)[C@H](O)[C@@H](O)c1ccc(O)cc1; Pro(3S-OH,4S-Me) = C[C@H]1CN[C@H](C(=O)O)[C@H]1O; Palmitoyl = CCCCCCCCCCCCCCCC(=O)*; Hyp = O=C(O)[C@@H]1C[C@@H](O)CN1 A value given as a limit tells only on which side of the number the result lay.

The target of one assay is T1, Beta-1,3-glucan synthase (Candida albicans, UniProt O13383).
T1 sequence (O13383 whole entry): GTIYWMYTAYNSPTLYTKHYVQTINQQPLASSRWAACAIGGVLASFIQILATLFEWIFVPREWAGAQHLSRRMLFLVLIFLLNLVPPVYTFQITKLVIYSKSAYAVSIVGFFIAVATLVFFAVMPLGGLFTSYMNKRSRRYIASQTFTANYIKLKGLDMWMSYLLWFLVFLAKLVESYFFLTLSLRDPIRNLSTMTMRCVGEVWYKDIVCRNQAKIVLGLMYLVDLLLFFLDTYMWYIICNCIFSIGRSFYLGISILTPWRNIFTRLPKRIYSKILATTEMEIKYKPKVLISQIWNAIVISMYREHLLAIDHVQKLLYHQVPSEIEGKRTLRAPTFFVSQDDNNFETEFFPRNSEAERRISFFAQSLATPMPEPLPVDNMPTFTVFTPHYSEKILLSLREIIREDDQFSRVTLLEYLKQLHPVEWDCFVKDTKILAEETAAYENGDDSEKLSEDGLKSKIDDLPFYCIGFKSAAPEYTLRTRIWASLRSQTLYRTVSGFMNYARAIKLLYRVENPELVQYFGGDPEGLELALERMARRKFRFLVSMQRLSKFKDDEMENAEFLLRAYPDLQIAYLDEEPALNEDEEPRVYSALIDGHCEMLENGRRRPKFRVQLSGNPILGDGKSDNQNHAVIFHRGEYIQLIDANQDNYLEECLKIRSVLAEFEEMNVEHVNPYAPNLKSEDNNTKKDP
In words: Inhibition of Candida albicans 1,3 beta-D-glucan synthase. The gist of the method: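 Membrane-bound enzyme prepared from Candida albicans. Reaction mix: 50 mM Tris–HCl pH 7.5, 0.5 mM EDTA, 25 mM KF, GTPγS, 0.75% BSA, 5.0 mM UDP-Glc, with and without test compound. Started by adding enzyme, run 20 min at 30 °C, stopped by heating 10 min at 96 °C. Glucan formed quantified by a 1,3-β-D-glucan-dependent enzyme cascade (BGSTAR kit).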

A further assay concerns Candida albicans. In words: Antifungal activity against Candida albicans by NCCLS method. The class given is functional. The gist of the method: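 Broth dilution per NCCLS against Candida albicans NBRC 1594.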

As to `CCCCCCCCOc1ccc(NC(=O)C(CCCNC(=O)OC(C)(C)C)NC(=O)/C=C/c2ccc(O)c(O)c2)cc1` (centres undefined), the half-inhibitory concentration (IC50) on Beta-1,3-glucan synthase was determined as 52 µM. This compound also showed a minimum inhibitory concentration (MIC) against Candida albicans of 27 µM (≈ 16.1 µg/mL).
Taken in the same sequence, the figures for `CCCCCCCCOc1ccc(NC(=O)C(CCCN)NC(=O)[C@]2(O)C[C@@H](O)[C@@H](O)[C@H](O)C2)cc1` (some centres undefined) were 53 µM and 16 µM (≈ 8.15 µg/mL).
`CCCCCCCCOc1ccc(NC(=O)[C@]2(O)C[C@@H](O)[C@@H](O)[C@H](O)C2)cc1` displayed a 50% inhibitory concentration (IC50) on Beta-1,3-glucan synthase above 81 µM. In addition, in the assay on Candida albicans, the minimal inhibitory concentration (MIC) was 81 µM (≈ 32 µg/mL).
In the same order, the values of `CCCCCCCCOc1ccc(NC(=O)C(NC(=O)[C@]2(O)C[C@@H](O)[C@@H](O)[C@H](O)C2)C(C)O)cc1` (some centres undefined) are above 65 µM and above 129 µM.
For `CCCCCCCCOc1ccc(NC(=O)C(CC(=O)O)NC(=O)[C@]2(O)C[C@@H](O)[C@@H](O)[C@H](O)C2)cc1` (some centres undefined), at Beta-1,3-glucan synthase, the half-maximal inhibitory concentration (IC50) is above 63 µM. The compound further had an MIC against Candida albicans above 125 µM.
With `CCCCCCCCOc1ccc(NC(=O)C(CCCN)NC(=O)/C=C/c2ccc(O)c(O)c2)cc1` (centres undefined), the half-maximal inhibitory concentration (IC50) against Beta-1,3-glucan synthase amounted to 22 µM. In addition, the MIC against Candida albicans was found to be 4 µM (≈ 1.99 µg/mL).
Taken in the same sequence, the figures for `CCCCCCCCOc1ccc(NC(=O)/C=C/c2ccc(O)c(O)c2)cc1` were above 84 µM and 84 µM (≈ 32.2 µg/mL).
In the case of `CCCCCCCCOc1ccc(NC(=O)C(NC(=O)/C=C/c2ccc(O)c(O)c2)C(C)O)cc1` (centres undefined), the concentration for half-maximal inhibition (IC50) against Beta-1,3-glucan synthase was above 66 µM. The MIC with Candida albicans stood at 8.3 µM (≈ 4.02 µg/mL).
As to `CCCCCCCCOc1ccc(NC(=O)C(CC(=O)O)NC(=O)/C=C/c2ccc(O)c(O)c2)cc1` (centres undefined), the half-maximal inhibitory concentration (IC50) against Beta-1,3-glucan synthase was above 64 µM. The compound further showed an MIC against Candida albicans of 64 µM (≈ 31.9 µg/mL).
Consider `CCCCCCCCOc1ccc(NC(=O)C(NC(=O)/C=C/c2ccc(O)c(O)c2)C(C)OC(C)(C)C)cc1` (centres undefined), for which, on Beta-1,3-glucan synthase, the half-maximal inhibitory concentration (IC50) worked out at 37 µM. The compound further came in with a minimum inhibitory concentration (MIC) in the assay on Candida albicans of 15 µM (≈ 8.11 µg/mL).
In the same order, the values of `CCCCCCCCOc1ccc(NC(=O)C(CC(=O)OC(C)(C)C)NC(=O)/C=C/c2ccc(O)c(O)c2)cc1` (centres undefined) are 58 µM and 29 µM (≈ 16.1 µg/mL).
With `CCCCCCCCOc1ccc(NC(=O)C(NC(=O)[C@]2(O)C[C@@H](O)[C@@H](O)[C@H](OC(=O)/C=C/c3ccc(O)c(O)c3)C2)C(C)O)cc1` (some centres undefined), the concentration for half-maximal inhibition (IC50) on Beta-1,3-glucan synthase is above 49 µM. The lowest concentration to inhibit growth in the assay on Candida albicans (MIC) was 12 µM (≈ 7.9 µg/mL).
With `CCCCCCCCOc1ccc(NC(=O)C(CCCN)NC(=O)[C@]2(O)C[C@@H](O)[C@@H](O)[C@H](OC(=O)/C=C/c3ccc(O)c(O)c3)C2)cc1` (some centres undefined), at Beta-1,3-glucan synthase, the midpoint of inhibition, the IC50, lay at 15 µM. This compound also returned an MIC against Candida albicans of 6 µM (≈ 4.03 µg/mL).
In the same order, the values of `CCCCCCCCOc1ccc(NC(=O)C(CC(=O)O)NC(=O)[C@]2(O)C[C@@H](O)[C@@H](O)[C@H](OC(=O)/C=C/c3ccc(O)c(O)c3)C2)cc1` (some centres undefined) are above 48 µM and 48 µM (≈ 32.3 µg/mL).
The compound `CCCCCCCCOc1ccc(NC(=O)[C@]2(O)C[C@@H](O)[C@@H](O)[C@H](OC(=O)/C=C/c3ccc(O)c(O)c3)C2)cc1` registered an IC50 at Beta-1,3-glucan synthase of 41 µM. For the same compound, the MIC with Candida albicans was 14 µM (≈ 7.81 µg/mL).
Taken in the same sequence, the figures for `CCCCCCCCCCCCCCCC(=O)N[C@H]1C[C@@H](O)[C@@H](O)NC(=O)[C@@H]2[C@@H](O)[C@@H](C)CN2C(=O)[C@H]([C@@H](C)O)NC(=O)[C@H]([C@H](O)[C@@H](O)c2ccc(O)cc2)NC(=O)[C@@H]2C[C@@H](O)CN2C(=O)[C@H]([C@@H](C)O)NC1=O` [ACULEACIN A] (Palmitoyl-[Orn(4R-OH,5R-OH)]T[Hyp][hTyr(3S-OH,4S-OH)]T[Pro(3S-OH,4S-Me)]; lactam 1-C) were 8 µM and 0.23 µM (≈ 0.238 µg/mL).
In the same order, the values of `O=C(/C=C/c1ccc(O)c(O)c1)O[C@@H]1C[C@](O)(C(=O)O)C[C@@H](O)[C@H]1O` [CHLOROGENIC ACID] are above 90 µM and above 181 µM.
